Drawing on ChEMBL document CHEMBL1140445, “Design, synthesis, and preliminary pharmacological evaluation of a set of small molecules that directly activate gi proteins” (J Med Chem, 2005), this text covers EC50 and Stimulation for 2 compounds.

Common to all, as to format: functional
Test [1] addresses T1, Guanine nucleotide-binding protein G(i) subunit alpha-1 (Homo sapiens, UniProt P63096). Put plainly: Concentration required to stimulate binding of [35S]GTP-gamma-S, with G alpha i1. A digest of the protocol:
(§1)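 His-tagged recombinant Gαi subunits were expressed in E. coli BL21/DE3 and purified by IMAC. 3 pmol of subunit, native or in lipid vesicles, was incubated 30 min at 30 °C with 0.1 μM [35S]GTPγS in 50 mM Hepes-NaOH, 1 mM EDTA, 1 mM DTT and 100 μM MgSO4. The reaction was stopped with ice-cold buffer and filtered on cellulose nitrate. EC50 came from 1×10^-7 to 1×10^-4 M (eight concentrations).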

Test [2] has as its target T2, Guanine nucleotide-binding protein G(i) subunit alpha-3 (Homo sapiens, UniProt P08754). Put plainly: Concentration required to stimulate binding of [35S]GTP-gamma-S, with G alpha i3. A digest of the protocol:
as §1

Test [3] concerns the target T3, Guanine nucleotide-binding protein G(o) subunit alpha (Homo sapiens, UniProt P09471). Put plainly: Concentration required to stimulate binding of [35S]GTP-gamma-S, with G alpha o1. The essentials: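 Gαo: His-tagged recombinant subunit from E. coli BL21/DE3, IMAC-purified. 3 pmol, native or vesicle-reconstituted, incubated 30 min at 20 °C with 0.1 μM [35S]GTPγS in Hepes-NaOH/EDTA/DTT/100 μM MgSO4 mix. The reaction was stopped with ice-cold Tris/MgCl2/NaCl buffer, filtered on cellulose nitrate and washed. EC50 was derived from eight concentrations spanning 1×10^-7 to 1×10^-4 M.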
On the technique in general: Binding of GTPγS marks nucleotide exchange on a G protein.
Target sequence in this assay (P09471 whole entry): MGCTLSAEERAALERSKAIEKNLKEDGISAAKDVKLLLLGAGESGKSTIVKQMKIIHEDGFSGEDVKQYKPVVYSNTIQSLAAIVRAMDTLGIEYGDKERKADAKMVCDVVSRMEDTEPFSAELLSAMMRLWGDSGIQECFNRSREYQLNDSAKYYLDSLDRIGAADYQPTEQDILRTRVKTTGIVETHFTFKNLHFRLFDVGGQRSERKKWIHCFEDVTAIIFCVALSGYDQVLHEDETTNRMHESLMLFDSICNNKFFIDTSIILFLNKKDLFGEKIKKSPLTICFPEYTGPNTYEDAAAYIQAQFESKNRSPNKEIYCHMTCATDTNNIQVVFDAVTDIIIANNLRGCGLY

In test [4] the target is T1, Guanine nucleotide-binding protein G(i) subunit alpha-1. Nature of the test: Percent stimulation of [35S]GTP-gamma-S, binding to G alpha i1 at 5E-5 M of basal for 30 minutes. The essentials: (§2)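 Recombinant His-tagged Gαi subunit (3 pmol, native or in lipid vesicles) was incubated with compound at 5×10^-5 M and 0.1 μM [35S]GTPγS, 30 min at 30 °C, in 50 mM Hepes-NaOH, 1 mM EDTA, 1 mM DTT, 100 μM MgSO4. Filter-bound GTPγS after ice-cold stop and cellulose-nitrate filtration is expressed as percent of basal.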

For test [5], the target named is T3, Guanine nucleotide-binding protein G(o) subunit alpha. Put plainly: Percent stimulation of [35S]GTP-gamma-S, binding to G alpha o1 at 5E-5 M of basal for 30 minutes. The essentials: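 With Gαo (3 pmol recombinant His-tagged subunit, native or vesicle-reconstituted), binding of 0.1 μM [35S]GTPγS was measured during 30 min at 20 °C with compound at 5×10^-5 M, in Hepes-NaOH buffer with EDTA, DTT and 100 μM MgSO4. Samples were filtered on cellulose nitrate, and the value is percent of basal binding.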
Target sequence in this assay (P09471 2-354 limits assumed): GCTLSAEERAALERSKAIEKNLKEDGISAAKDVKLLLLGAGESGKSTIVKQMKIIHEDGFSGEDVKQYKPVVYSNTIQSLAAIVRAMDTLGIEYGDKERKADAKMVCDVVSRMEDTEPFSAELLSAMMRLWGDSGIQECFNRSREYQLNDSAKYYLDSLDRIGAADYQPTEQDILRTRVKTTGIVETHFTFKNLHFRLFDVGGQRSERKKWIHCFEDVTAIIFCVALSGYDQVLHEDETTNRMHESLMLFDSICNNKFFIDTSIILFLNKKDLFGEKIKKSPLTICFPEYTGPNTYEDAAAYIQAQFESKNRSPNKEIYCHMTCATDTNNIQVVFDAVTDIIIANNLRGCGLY

Test [6] has as its target T2, Guanine nucleotide-binding protein G(i) subunit alpha-3. Put plainly: Percent stimulation of [35S]GTP-gamma-S, binding to G alpha i3 at 3E-5 M of basal for 30 minutes.
For test [7] the target is unchanged. Put plainly: Percent stimulation of [35S]GTP-gamma-S, binding to G alpha i3 at 5E-5 M of basal for 30 minutes. A digest of the protocol:
as §2

T1 sequence (P63096 whole entry): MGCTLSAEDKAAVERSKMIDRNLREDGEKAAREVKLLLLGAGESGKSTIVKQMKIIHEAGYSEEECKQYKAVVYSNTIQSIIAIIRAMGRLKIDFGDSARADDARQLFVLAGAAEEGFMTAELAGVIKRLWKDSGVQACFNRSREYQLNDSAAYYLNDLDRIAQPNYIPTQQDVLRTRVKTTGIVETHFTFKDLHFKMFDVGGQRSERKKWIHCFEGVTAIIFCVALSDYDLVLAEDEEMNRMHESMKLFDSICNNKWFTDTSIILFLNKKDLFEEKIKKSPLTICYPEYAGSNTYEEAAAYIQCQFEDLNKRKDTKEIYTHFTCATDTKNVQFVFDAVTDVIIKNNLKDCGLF
T2 sequence (P08754 whole entry): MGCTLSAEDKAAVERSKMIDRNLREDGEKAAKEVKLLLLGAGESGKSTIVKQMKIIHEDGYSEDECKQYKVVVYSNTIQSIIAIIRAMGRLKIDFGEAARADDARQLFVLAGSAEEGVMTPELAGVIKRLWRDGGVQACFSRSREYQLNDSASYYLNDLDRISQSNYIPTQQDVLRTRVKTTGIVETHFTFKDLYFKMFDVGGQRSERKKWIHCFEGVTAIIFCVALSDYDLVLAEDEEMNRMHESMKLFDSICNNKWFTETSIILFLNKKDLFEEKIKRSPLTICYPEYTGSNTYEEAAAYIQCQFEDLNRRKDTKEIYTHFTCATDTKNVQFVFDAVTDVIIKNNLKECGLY

Usually EC50 stands for the concentration that produces a half-maximal response. `CCCCCCCCCCCCCCCNN1CCNCC1`: the EC50 came out at 15.9 µM in test [1], 19 µM in test [2] and 6.1 µM in test [3]. Besides, the Stimulation in test [4] amounted to 5060%; in test [5] it was 5580%; in test [6] it was 5720%.

On to `CCCCCCCCCCCCCN1CCC(C2CCNCC2)CC1`, for which the results for the Stimulation in test [7], in test [4] and in test [5] were 406%, 755% and 913%, respectively. The EC50 in test [1] worked out at 21.1 µM; in test [2], 21.2 µM; in test [3], 27.1 µM.
